Test results from ChEMBL document CHEMBL1124551, “Nucleic acid related compounds. 57. Synthesis, x-ray crystal structure, lipophilic partition properties, and antiretroviral activities of anomeric 3'-azido-2',3'-dideoxy-2,6-diaminopurine ribosides” (J Med Chem, 1989).

Tests used:
[1] = Ratio of CD50 and ED50 values against inhibition of HIV in MT-4 cells; assay type: functional, MT4
MT4 [2] = test: Cytotoxic dose required to reduce MT-4 cell viability by 50%
[3] = Toxic dose required to cause an alteration of normal C3H cell morphology; assay type: functional, Mus musculus
Procedure, shortened: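 C3H cell cultures were exposed to graded compound concentrations and examined by microscope. TD is the dose that alters normal cell morphology.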

MT4 [4] = test: Effective dose required to inhibit HIV-induced cytopathogenicity in human MT-4 cells; assay type: functional; conditions: read-out: ED50 (the source's name)
Procedure, shortened: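 After 5 days at 37 °C, viable cells counted by trypan blue exclusion in a hemacytometer. ED₅₀ is the dose giving 50% protection against HIV-induced cytopathogenicity.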

[5] = Effective dose required to inhibit MSV-induced transformation in murine C3H cells; assay type: functional; conditions: Mus musculus, read-out: ED50 (the source's name)
Procedure, shortened: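 Confluent mouse embryo C3H monolayers were infected with 80 focus-forming units of MSV for 90 min. Medium was then replaced with fresh medium holding graded compound concentrations. After 6 days at 37 °C, transformation was scored microscopically. ED₅₀ is the dose that inhibits transformation by 50%.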

SMILES | Ratio [1] | CD50 (MT4 [2]) | TD [3] | EC50 (MT4 [4]) | EC50 [5]
Nc1nc(N)c2ncn([C@H]3CC[C@@H](CO)O3)c2n1 | 115 | 404 µM | > 200 µM | 3.5 µM | 19 µM
[N-]=[N+]=N[C@@H]1C[C@H](N2C=NC3C(=O)N=C(N)N=C32)O[C@@H]1CO (stereo not given in full) | 59 | 165 µM | >400 µM | 2.8 µM | 6.2 µM
